According to ChEMBL document CHEMBL1154566, “Quadranosides I-V, new triterpene glucosides from the seeds of Combretum quadrangulare” (2000):
Activity calls are given as the source filed them. The rule behind the calls is not given here.

Legend:
Format in all cases: functional
[1] = test system: Hepatocyte; assay: Hepatoprotective activity against mouse hepatocytes assessed as inhibition of D-galactosamine/TNFalpha-induced cell death at 50 uM after 18 hrs by MTT assay
In short: (§1)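 Primary cultured mouse hepatocytes in Williams' E medium with 10% calf serum, penicillin G, streptomycin, 100 µM dexamethasone and 50 ng/mL insulin, seeded at 10^5 cells/well and preincubated 2 h. The medium was then replaced with fresh medium holding 0.5 mM D-GalN plus test sample.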

[2] = test system: Hepatocyte; assay: Hepatoprotective activity against mouse hepatocytes assessed as inhibition of D-galactosamine/TNFalpha-induced cell death at 100 uM after 18 hrs by MTT assay; in short: as §1
[3] = test system: Hepatocyte; assay: Hepatoprotective activity against mouse hepatocytes assessed as inhibition of D-galactosamine/TNFalpha-induced cell death at 200 uM after 18 hrs by MTT assay; in short: as §1
[4] = test system: Hepatocyte; assay: Hepatoprotective activity against mouse hepatocytes assessed as inhibition of D-galactosamine/TNFalpha-induced cell death at 25 uM after 18 hrs by MTT assay; in short: as §1

SMILES | inhibition at 50 µM [1] | inhibition at 100 µM [2] | inhibition at 200 µM [3] | Activity [4] | Activity [1] | Activity [2] | Activity [3] | inhibition at 25 µM [4]
CC1=C(C)[C@H]2C3=CC[C@@H]4[C@@]5(C)C[C@@H](O)[C@H](O)[C@@](C)(CO)[C@@H]5CC[C@@]4(C)[C@]3(C)CC[C@@]2(C(=O)O[C@@H]2O[C@H](CO)[C@@H](O)[C@H](O)[C@H]2O)CC1 | 8.3% | 25% | 15% | – | – | – | – | –
C[C@H]1[C@H](C)CC[C@]2(C(=O)O[C@@H]3O[C@H](CO)[C@@H](O)[C@H](O)[C@H]3O)CC[C@]3(C)C(=CC[C@@H]4[C@@]5(C)C[C@@H](O)[C@H](O)[C@@](C)(CO)[C@@H]5CC[C@]43C)[C@H]12 | – | – | – | inactive | inactive | inactive | inactive | –
Oc1cc(O)c2c(c1)O[C@H](c1ccc(O)c(O)c1)[C@H](O)C2 [(-)-EPICATECHIN] | 38% | 58.1% | 98.9% | – | – | – | – | –
CC1(C)CC[C@]2(C(=O)O)CC[C@]3(C)C(=CC[C@@H]4[C@@]5(C)C[C@@H](O)[C@H](O)[C@@](C)(CO)[C@@H]5CC[C@]43C)[C@@H]2[C@@H]1O [ARJUNGENIN] | 31.8% | 37% | 46.2% | – | – | – | – | –
CC1(C)CC[C@]2(C(=O)O[C@@H]3O[C@H](CO)[C@@H](O)[C@H](O)[C@H]3O)CC[C@]3(C)C(=CC[C@@H]4[C@@]5(C)C[C@@H](O)[C@H](O)[C@@](C)(CO)[C@@H]5CC[C@]43C)[C@@H]2[C@@H]1O [ARJUNGLUCOSIDE I] | 10.1% | 31.5% | 32.7% | – | – | – | – | –
Oc1cc(O)c2c(c1)O[C@H](c1cc(O)c(O)c(O)c1)[C@@H](O)C2 [GALLOCATECHIN] | 19.7% | 30.3% | 33.5% | – | – | – | – | –
C[C@@]1(CO)CC[C@]2(C(=O)O[C@@H]3O[C@H](CO)[C@@H](O)[C@H](O)[C@H]3O)CC[C@]3(C)C(=CC[C@@H]4[C@@]5(C)C[C@@H](O)[C@H](O)[C@@](C)(CO)[C@@H]5CC[C@]43C)[C@@H]2C1 [QUADRANOSIDE III] | 8% | 17.8% | 35.5% | – | – | – | – | 15.1%
C=C(C)[C@@H]1CC[C@]2(C(=O)O[C@@H]3O[C@H](CO)[C@@H](O)[C@H](O)[C@H]3O)CC[C@]3(C)[C@H](CC[C@@H]4[C@@]5(C)C[C@@H](O)[C@H](O)[C@@](C)(CO)[C@@H]5[C@H](O)C[C@]43C)[C@@H]12 [QUADRANOSIDE II] | 40.9% | 46.1% | 83.6% | – | – | – | – | 32%
C=C(C)[C@@H]1CC[C@]2(C(=O)O[C@@H]3O[C@H](CO)[C@@H](O)[C@H](O)[C@H]3O)CC[C@]3(C)[C@H](CC[C@@H]4[C@@]5(C)C[C@@H](O)[C@H](O)C(C)(C)[C@@H]5[C@H](O)C[C@]43C)[C@@H]12 [QUADRANOSIDE I] | 37.6% | 29.7% | 71.2% | – | – | – | – | 6.3%
CC1=C2C3=CC[C@@H]4[C@@]5(C)C[C@@H](O)[C@H](O)[C@@](C)(CO)[C@@H]5[C@H](O)C[C@@]4(C)[C@]3(C)CC[C@@]2(C(=O)O[C@@H]2O[C@H](CO)[C@@H](O)[C@H](O)[C@H]2O)CC[C@H]1C [QUADRANOSIDE V] | 67.5% | 77.7% | 80.1% | – | – | – | – | 59.3%
COc1cc(C2Oc3cc([C@H]4Oc5cc(O)cc(O)c5C(=O)[C@@H]4O)ccc3OC2CO)ccc1O (some centres undefined) [SILIBININ] | 61.2% | 96.5% | 70.8% | – | – | – | – | 38.1%
